Test results published in ChEMBL document CHEMBL3804753, “Substituted quinolines as noncovalent proteasome inhibitors” (Bioorg Med Chem, 2016).
pIC50: −log10 of the molar value.

Molecular target: T1, Proteasome Macropain subunit MB1 (Homo sapiens, UniProt P28074)
T1 sequence (P28074 whole entry): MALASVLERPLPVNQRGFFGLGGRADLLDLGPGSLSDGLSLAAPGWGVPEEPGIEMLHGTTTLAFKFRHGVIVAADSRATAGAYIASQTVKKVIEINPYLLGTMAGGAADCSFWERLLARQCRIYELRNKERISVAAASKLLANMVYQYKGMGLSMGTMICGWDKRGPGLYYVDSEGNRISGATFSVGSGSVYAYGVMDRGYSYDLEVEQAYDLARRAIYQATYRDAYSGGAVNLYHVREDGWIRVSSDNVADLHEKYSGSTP
Test: Inhibition of human 20S proteasome chymotryptic-like activity using Suc-LLVY-AMC as substrate assessed as fluorescence quinching control by fluorescence assay

pIC50	SMILES
5.64	CN(C)c1ccc2nc(-c3ccccc3)c(-c3ccccc3)cc2c1

Molecular target: T1, Proteasome Macropain subunit MB1
Test: Inhibition of human 20S proteasome chymotryptic-like activity using Suc-LLVY-AMC as substrate measured for 30 mins by fluorescence assay
In short: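 Purified human 20S proteasome (1 nM) in 50 mM Tris-HCl pH 7.5 with 0.03% SDS and 50 μM fluorogenic substrate (Suc-LLVY-AMC for CT-L, Z-ARR-AMC for T-L, Z-LLE-AMC for casp-L), 37 °C. Maximum fluorescence increase per minute gave specific activity; IC50 taken from the linear portion of the curves.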

pIC50	SMILES
< 4.60	Cc1nc2cc(Cl)cc(Cl)c2cc1C1=CCCCC1
< 4.60	Cc1nc2ccc(F)cc2cc1C1=CCCCC1
< 4.60	Cc1nc2ccc(Cl)cc2cc1C1=CCCCC1
< 4.60	Cc1cc(C)c2cc(-c3ccccc3)c(-c3ccccc3)nc2c1
< 4.60	Cc1nc2cc(Br)cc(Br)c2cc1C1=CCCCC1
< 4.60	CCCCc1ccc2cc(N(C)C)ccc2n1
< 4.60	Cc1nc2ccc(C(C)C)cc2cc1-c1ccccc1
5.27	Cc1nc2ccc(N3CCCCC3)cc2cc1C1=CCCCC1
< 4.60	Cc1ccc2ccccc2n1 [QUINALDINE]
< 4.60	C=C(C)c1cc2c(C)cc(C)cc2nc1CC
< 4.60	c1ccc(-c2cnc3ccccc3c2)cc1
5.04	Cc1nc2ccc(N3CCOCC3)cc2cc1C1=CCCCC1
< 4.60	CN(C)c1ccc2ncc(C(C)(C)C)cc2c1
< 4.60	COc1ccc2nc(C)c(C3=CCCCC3)cc2c1
< 4.60	CN(C)c1ccc2nc(-c3ccccc3)c(-c3ccccc3)cc2c1
< 4.60	Cc1nc2ccc(Br)cc2cc1-c1ccccc1
< 4.60	Cc1nc2ccccc2cc1C1=CCCCC1

SMILES	pIC50
Cc1cnc2ccccc2c1	< 4.60

System: not listed separately
Test: Inhibition of human 20s proteasome in human TNFalpa stimulated NF-kappaB-luc expressing HeLa cells assessed as suppression of NF-kappaB mediated gene expression preincubated for 30 min followed by TNFalpha stimulation measured after 8 hrs by steady-Glo luciferase assay
Type: cell-based
In short: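 HeLa NF-κB-luc cells were seeded in DMEM with 5% FBS and hygromycin B. After 24 h the medium was swapped for serum-free DMEM with antibiotics. Cells were pretreated 30 min at 37 °C, 5% CO2 with compound (final 50, 25, 12.5, 6.25, 3.13, 1.56 μM), vehicle 1% DMSO, or 50 μM MG-132 as positive control. TNF-α (25 ng/mL final) was then added for 8 h. Firefly luciferase was read by Steady-Glo, normalized to TNF-α stimulation. Average of 2 independent experiments.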

pIC50	SMILES
4.92	Cc1cc(C)c2cc(C3=CCCCC3)c(C)nc2c1
